# Source: PubChem
# TRPN1 ag – activates the zebrafish TRPN1 channel. actives 0.18% (n = 220,000). activation, % at 3 µM. HEK293 zebrafish TRPN1-YFP, Fluo-8 calcium fluorescence; 100% = response to 87 µM carbachol. AID 1424;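 active = activation above its plate's cutoff, the mean activation of test wells on that plate plus 3 SD, cut at about 19% in these data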;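 note: 0% = DMSO alone and 100% = 87 µM carbachol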
#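 Control set: carbachol 87 µM as high control, DMSO as low control; system: HEK293 stable line with zebrafish TRPN1-YFP; read-out: % activation versus carbachol response; detection: intracellular calcium fluorescence with Fluo-8; doses: single test compound dose, 3 µM nominal, 0.3% DMSO; schedule: dye 1 h 37 °C plus 30 min RT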
# OXTR potentiate – potentiates the human oxytocin receptor response | P30559 | CHO-OTR cells, Fluo-8 calcium fluorescence, potentiator mode; 0% = oxytocin EC15, 100% = EC100 | activation, % at 3 µM | actives 0.061% (n = 320,000);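 active = activation above that plate's cutoff, the mean activation of tested compounds plus 3 SD, cut at about 6.6% in these data, passing the limit was not always enough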;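 note: 100% uses oxytocin at 75 nM as the full agonist control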
#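 Material: human OTR in CHO cells. Compound: 3.0 µM, one dose. Timing: compound 6 min at room temperature before oxytocin, 100 s read. Evaluation: % activation of max/min ratio relative to oxytocin controls. Replication: single well per compound, singlicate. Signal: Fluo-8 calcium dye fluorescence.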
# TRPML3 ag – activates the human TRPML3 channel; Q8TDD5; HEK293 TRPML3-YFP, Fluo-8 calcium fluorescence; 100% = the carbachol control signal; activation, % at 3 µM; actives 0.29% (n = 220,000);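 active = activation above its plate's cutoff, the mean activation of the plate's test wells plus 3 SD, cut at about 12% in these data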;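 note: 0% = DMSO only wells and 100% = carbachol wells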
#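 Test system – HEK293 line with stable expression of human TRPML3-YFP channel · Control set – carbachol 87 µM final as high control (100%), DMSO as low control (0%) · Signal – Fluo-8 calcium dye fluorescence, ex 470-495, em 515-575 nm · Incubation – 1-h 37 °C dye load, 5-s basal, 120-s post-compound reads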
# OXTR ag – human OXTR agonism | P30559 | actives 0.32% (n = 320,000) | CHO-OTR cells, Fluo-8 calcium fluorescence; normalized: DMSO 0%, oxytocin 100% | activation, % at 3 µM;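 active = activation above the mean of all tested compounds plus 3 SD, cutoff set per screening run, cut at about 20% in these data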;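 note: peak over basal fluorescence ratio from a 100 s FLIPR kinetic read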
# V1aR counter – activates human V1a receptor in oxytocin agonist counter-screen. CHO-V1R cells, Fluo-8 calcium fluorescence, agonist mode; 0% DMSO, 100% 3 nM vasopressin. activation, % at 3 µM. actives 0.25% (n = 320,000). AID 2797;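 active = activation above the mean activation of all tested compounds plus 3 SD, per screening run, cut at about 20% in these data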;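 note: signal is peak over basal fluorescence ratio across a 100 second FLIPR read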
# Target sequence (P37288 whole entry, looked up): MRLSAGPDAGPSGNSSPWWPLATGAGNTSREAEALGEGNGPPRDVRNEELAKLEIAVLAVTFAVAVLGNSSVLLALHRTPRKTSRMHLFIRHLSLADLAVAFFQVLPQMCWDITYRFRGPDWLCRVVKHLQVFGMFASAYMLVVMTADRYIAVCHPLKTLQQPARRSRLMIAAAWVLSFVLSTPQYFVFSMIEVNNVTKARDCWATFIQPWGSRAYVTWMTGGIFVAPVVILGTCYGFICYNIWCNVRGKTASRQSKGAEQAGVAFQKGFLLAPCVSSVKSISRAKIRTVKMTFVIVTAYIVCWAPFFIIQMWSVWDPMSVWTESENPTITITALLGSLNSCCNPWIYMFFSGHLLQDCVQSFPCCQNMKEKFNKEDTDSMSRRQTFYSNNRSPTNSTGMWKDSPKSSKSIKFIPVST
# Numbers without * were called inactive; nt = not tested or not shown. Most compounds without a hit are left out; they make up all but 0.55% or so of the library.
SMILES,TRPN1 ag,OXTR potentiate,TRPML3 ag,OXTR ag,V1aR counter
CCOc1ccc(NS(=O)(=O)c2ccc(C(=O)NCC3(N4CCCCC4)CCCCC3)cc2)cc1,nt,-11.0,nt,35.5*,24.8*
CC(C)(C)C(=O)NC(=S)NNC(=O)c1ccc(Cl)cc1Cl,170.5*,-26.2,103.2*,98.1*,121.9*
N=C1/C(=C\c2coc3ccccc3c2=O)C(=O)N=C2SC=CN12,175.5*,-9.8,66.3*,115.8*,84.5*
CN(C)c1ccc(/C=C/C(=O)c2cccnc2)cc1,42.5*,-18.9,33.5*,90.1*,86.0*
CCOc1ccc(NS(=O)(=O)c2ccc(NC(=S)NC(=O)CC(C)C)cc2)cc1,6.8,-20.1,3.1,20.4*,22.9*
CCC(C)(C)C(=O)Nc1ncc(S(=O)(=O)c2ccc([N+](=O)[O-])cc2)s1,12.0,-22.7,10.7,32.8*,22.2*
Cn1c(CN2CCCCC2)nc2cc(NS(=O)(=O)c3ccc(Cl)cc3)ccc21,2.6,-12.3,3.5,33.6*,31.9*
CC1=NN(c2ccccc2)C(=O)/C1=C\C=C1\N(C)c2ccccc2C1(C)C,15.2,-13.3,5.0,31.3*,36.4*
N#C/C(=C\c1ccncc1)c1nc2ccccc2[nH]1,-0.1,nt,0.6,nt,nt
Cc1ccc(S(=O)(=O)/N=C2/NC(=O)/C(=C/c3cc([N+](=O)[O-])ccc3O)S2)cc1,nt,-13.1,nt,26.1*,33.9*
Cc1c(NC(=S)NC(=O)c2sc3ccccc3c2Cl)cccc1C(=O)O,1.2,-11.8,1.1,-0.8,0.2
O=[N+]([O-])c1ccc(/C=C/C2=NN(c3ccccc3)C(c3ccco3)C2)o1 (configuration not stated),23.3*,nt,20.5*,nt,nt
Cc1ccc(N2C(=O)c3cccc4c(C(=O)O)ccc(c34)C2=O)cc1,1.2,-1.2,1.1,0.8,1.2
CC1=NN(c2ccccc2)C(=O)/C1=C\C=C\c1ccccc1,-0.9,-3.1,0.8,-0.8,-1.0
COc1cc(/C=C(\C#N)c2nc3c(s2)CCCC3)ccc1O,5.6,-23.8,11.0,60.0*,57.3*
CCOc1ccc(NS(=O)(=O)c2ccc(C(=O)NCC(c3ccco3)N(C)C)cc2)cc1 (configuration not stated),nt,-16.8,nt,26.1*,22.6*
CC(C)S(=O)(=O)c1csc(NC(=O)Nc2ccc(Cl)cc2)c1,21.2*,-18.1,6.6,10.4,17.3
COc1ccc(C(=O)NNC(=S)NC(=O)c2ccc(OC)cc2)cc1,nt,-26.5,nt,43.1*,28.2*
Cc1cc(/C=N/NC(N)=S)c(O)c(/C=N/NC(N)=S)c1,41.2*,-1.1,15.8*,12.3,19.8
CCCCCCn1c(=O)[nH]c2nc3cc(N)ccc3nc2c1=O,37.1*,-12.1,45.7*,95.7*,74.0*
COc1ccc(C2C(C(=O)c3cccs3)=C(O)C(=O)N2c2cccc(C)n2)cc1 (configuration not stated),-1.0,-4.9,0.2,-0.4,-0.4
CCOC(=O)c1ccc(NC(=S)Nc2ccc(Br)cc2N)cc1,nt,4.5,nt,-0.9,0.5
Cc1c2cc(O)c(=O)cc-2oc2cc(O)c(O)cc12,1.3,-13.6,2.9,67.9*,7.8
Cc1ccc(C(=O)N/C(=C\c2ccco2)C(=O)N2CCCCC2)cc1,nt,1.8,nt,0.3,1.0
Cn1c(N)c(C(=O)CSc2nnc3n2CCCCC3)c(=O)n(C)c1=O,nt,-2.2,nt,0.8,1.6
SMILES,TRPN1 ag,OXTR potentiate,TRPML3 ag,OXTR ag,V1aR counter
O=C(COC(=O)c1cc(Br)ccc1O)c1ccc(F)cc1,nt,1.4,nt,-0.8,0.1
Cc1cc(=O)[nH]c(SCC(=O)/C=C2\N(C)c3ccccc3C2(C)C)n1,4.5,-15.9,5.1,23.1*,7.3
CC1(c2ccc3c(c2)OCCCO3)NC(=O)N(CC(=O)NCCc2ccccc2)C1=O (configuration not stated),nt,-4.3,nt,1.0,0.2
C#CCOCCOCCOCCNc1nc(N2CCN(C(=O)CCCCCCCCCCNC(=O)[C@H](CCCCN)n3cc(CCO)nn3)CC2)nc(N2CCN(C(=O)CCCCCCCCCCNC(=O)[C@@H]([C@H](C)O)n3cc(C)nn3)CC2)n1,nt,-7.8,nt,1.1,12.0
Cc1nc2ccc(S(=O)(=O)NCC(=O)Nc3cccc(F)c3)cc2s1,-1.8,-31.3,-0.3,-1.4,-1.0
O=C(CSc1nnc(C2CC2)n1C1CC1)Nc1cccc(Br)c1,nt,-6.3,nt,0.0,-0.1
O=C(Cc1ccccc1)Nc1ccccc1N1CCOCC1,-1.5,-9.3,1.0,-0.9,-0.8
CCCCCCCCCC[N+](C)(C)CC/C=C1/c2ccccc2Sc2ccc(Cl)cc21,nt,-12.8,nt,31.3*,36.9*
CCOC(=O)Nc1ccc2c(CNC(C)c3ccccc3OC)cc(=O)oc2c1 (configuration not stated),nt,-1.4,nt,-0.1,0.8
CN(Cc1ccco1)c1ncnc2ccc(-c3ccc4c(ccn4C)c3)cc12,nt,-8.0,nt,-0.6,-1.2
C=CCN1C(=O)c2cccc3c(N4CCCCC4)ccc(c23)C1=O,9.5,-5.6,3.9,8.9,10.3
CCOC(=O)c1ccc(NC(=S)N2CCSC2c2ccc(Cl)cc2)cc1 (configuration not stated),5.2,-11.8,3.1,37.5*,39.0*
C=CCn1c(SCC(=O)O)nc2sc(CC)cc2c1=O,1.9,2.8,1.5,1.3,0.9
COc1ccc(OC)c(S(=O)(=O)N2CCc3ccccc32)c1,-1.8,-4.3,2.3,-0.8,-0.7
CCN1CCN(C(=O)C2CCN(C(=O)Nc3ccccc3)CC2)CC1,nt,1.3,nt,0.7,0.0
Oc1c(C=C2N=c3ccccc3=N2)sc(=S)n1-c1ccccc1,0.9,-0.4,-0.1,2.8,0.8
COc1ccc(OC)c(NC(=O)C(=O)NNC(=O)C23CC4CC(CC(C4)C2)C3)c1,42.5*,-15.2,26.7*,5.1,12.5
